Assay results: ChEMBL document CHEMBL1641413, “Identification of 3-sulfonylindazole derivatives as potent and selective 5-HT(6) antagonists” (Bioorg Med Chem, 2011)
Activity calls are given as the source filed them. The calls are words filed in the database; no cut-off is given here.

Key:
[1] = Half life in human microsomes; format: ADME, Microsome
[2] = target: T1, 5-hydroxytryptamine receptor 6 (Homo sapiens, UniProt P50406); experiment: Displacement of [3H]-LSD from cloned human 5-HT6 receptor expressed in human HeLa cells; format: cell-based
Outline: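 Radioligand displacement of [³H]-LSD from cloned human 5-HT6 receptors stably expressed in HeLa cells; compounds tested as HCl salts; Ki values determined in triplicate.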

[3] = target: T2, 5-hydroxytryptamine receptor 1A (Homo sapiens, UniProt P08908); experiment: Binding affinity to 5-HT1A receptor
T2 sequence (P08908 whole entry): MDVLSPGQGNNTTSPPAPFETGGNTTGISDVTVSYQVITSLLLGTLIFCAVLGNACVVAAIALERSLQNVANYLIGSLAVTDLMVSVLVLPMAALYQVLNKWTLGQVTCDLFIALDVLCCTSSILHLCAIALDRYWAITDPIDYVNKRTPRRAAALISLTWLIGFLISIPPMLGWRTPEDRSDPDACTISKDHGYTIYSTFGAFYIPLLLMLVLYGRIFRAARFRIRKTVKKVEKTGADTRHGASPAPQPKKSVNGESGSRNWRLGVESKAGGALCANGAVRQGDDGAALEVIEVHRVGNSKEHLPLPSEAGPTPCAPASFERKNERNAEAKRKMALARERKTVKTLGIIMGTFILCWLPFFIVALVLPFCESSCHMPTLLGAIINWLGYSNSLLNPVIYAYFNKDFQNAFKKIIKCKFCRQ

[4] = Binding affinity to P-glycoprotein
[5] = target: T3, 5-hydroxytryptamine receptor 2B (Homo sapiens, UniProt P41595); experiment: Agonist activity at 5-HT2B receptor at 0.1 nM to 10 uM by FLIPR assay; format: functional
D(2) dopamine receptor = D(2) dopamine receptor (Homo sapiens, UniProt P14416); experiment: Binding affinity to dopamine D2 receptor
[6] = target: 5-hydroxytryptamine receptor 1B (Homo sapiens, UniProt P28222); experiment: Binding affinity to 5-HT1B receptor
[7] = target: T4, 5-hydroxytryptamine receptor 2C (Homo sapiens, UniProt P28335); experiment: Binding affinity to 5-HT2C receptor
T4 sequence (P28335 whole entry): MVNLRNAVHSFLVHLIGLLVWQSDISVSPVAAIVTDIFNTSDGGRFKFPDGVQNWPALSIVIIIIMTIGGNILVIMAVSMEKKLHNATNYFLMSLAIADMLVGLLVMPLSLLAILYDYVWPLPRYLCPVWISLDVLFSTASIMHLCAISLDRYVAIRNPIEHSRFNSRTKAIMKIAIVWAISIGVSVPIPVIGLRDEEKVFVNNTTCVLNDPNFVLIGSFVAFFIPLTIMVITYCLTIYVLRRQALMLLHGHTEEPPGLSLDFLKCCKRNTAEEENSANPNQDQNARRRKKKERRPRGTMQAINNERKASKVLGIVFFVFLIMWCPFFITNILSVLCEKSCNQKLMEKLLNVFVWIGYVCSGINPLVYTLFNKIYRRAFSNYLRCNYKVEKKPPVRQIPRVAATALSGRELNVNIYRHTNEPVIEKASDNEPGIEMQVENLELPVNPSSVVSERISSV

[8] = target: T5, Alpha-2A adrenergic receptor (Homo sapiens, UniProt P08913); experiment: Binding affinity to adrenergic alpha2A receptor
T5 sequence (P08913 whole entry): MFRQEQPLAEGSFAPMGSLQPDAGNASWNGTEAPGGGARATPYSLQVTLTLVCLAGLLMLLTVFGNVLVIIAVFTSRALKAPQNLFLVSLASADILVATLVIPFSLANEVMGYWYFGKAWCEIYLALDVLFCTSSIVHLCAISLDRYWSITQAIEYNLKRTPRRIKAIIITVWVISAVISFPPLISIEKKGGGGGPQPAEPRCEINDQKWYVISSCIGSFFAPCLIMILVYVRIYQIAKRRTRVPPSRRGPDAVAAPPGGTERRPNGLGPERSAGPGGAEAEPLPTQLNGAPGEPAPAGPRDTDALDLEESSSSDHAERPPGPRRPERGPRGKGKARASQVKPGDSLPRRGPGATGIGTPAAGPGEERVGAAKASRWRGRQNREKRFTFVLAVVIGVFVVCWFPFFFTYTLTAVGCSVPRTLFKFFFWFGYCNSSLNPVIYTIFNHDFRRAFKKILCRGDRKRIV

[9] = target: T3, 5-hydroxytryptamine receptor 2B; experiment: Binding affinity to 5-HT2B receptor
[10] = % bound in plasma; format: ADME, cell-free; settings: read-out: PPB
[11] = Solubility of the compound in water; format: physicochemical
[12] = target: T1, 5-hydroxytryptamine receptor 6; experiment: Antagonist activity at cloned human 5-HT6 receptor expressed in human HeLa cells assessed as inhibition of 5HT-induced cyclic AMP formation; format: functional, cell-based
[13] = target: 5-hydroxytryptamine receptor 7 (Homo sapiens, UniProt P34969); experiment: Binding affinity to 5-HT7 receptor
[14] = target: 5-hydroxytryptamine receptor 1D (Homo sapiens, UniProt P28221); experiment: Binding affinity to 5-HT1D receptor
[15] = Half life in rat microsomes; format: ADME, Microsome
Rattus norvegicus = experiment: Cognitive enhancing effect in rat assessed as inhibition of scopolamine-induced memory deficit at 10 mg/kg, po by novel object recognition test; format: functional, organism-based; parameters: dose 10 mg/kg
Outline: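 Rats given compound orally at 10 mg/kg; scopolamine-induced memory deficit assessed in a novel object recognition assay.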

T1 sequence (P50406 whole entry): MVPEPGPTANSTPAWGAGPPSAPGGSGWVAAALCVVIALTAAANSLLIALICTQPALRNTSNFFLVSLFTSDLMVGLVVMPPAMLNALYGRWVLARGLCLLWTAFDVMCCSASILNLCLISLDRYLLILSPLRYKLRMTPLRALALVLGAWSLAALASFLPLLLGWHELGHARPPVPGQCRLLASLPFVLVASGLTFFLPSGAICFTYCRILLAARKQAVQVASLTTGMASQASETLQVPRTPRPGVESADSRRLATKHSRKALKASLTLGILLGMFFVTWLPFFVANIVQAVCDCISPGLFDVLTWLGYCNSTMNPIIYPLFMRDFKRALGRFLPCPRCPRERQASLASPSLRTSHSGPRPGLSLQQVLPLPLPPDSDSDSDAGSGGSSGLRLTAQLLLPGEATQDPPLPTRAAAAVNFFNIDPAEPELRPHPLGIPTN
Sequence of 5-hydroxytryptamine receptor 7 (P34969 whole entry): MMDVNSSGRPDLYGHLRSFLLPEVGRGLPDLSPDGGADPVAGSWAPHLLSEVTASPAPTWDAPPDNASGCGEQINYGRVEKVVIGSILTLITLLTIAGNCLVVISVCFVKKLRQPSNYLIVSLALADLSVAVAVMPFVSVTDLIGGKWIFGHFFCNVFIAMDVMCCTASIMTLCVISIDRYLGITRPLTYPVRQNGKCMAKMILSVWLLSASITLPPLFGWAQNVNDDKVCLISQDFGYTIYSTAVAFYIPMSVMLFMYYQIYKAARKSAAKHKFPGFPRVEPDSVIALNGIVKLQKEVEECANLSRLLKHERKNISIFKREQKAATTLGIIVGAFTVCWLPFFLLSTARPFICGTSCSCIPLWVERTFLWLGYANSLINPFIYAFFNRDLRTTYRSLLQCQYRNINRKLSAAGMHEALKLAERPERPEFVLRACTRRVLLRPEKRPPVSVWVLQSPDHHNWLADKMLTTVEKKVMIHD
Sequence of D(2) dopamine receptor (P14416 whole entry): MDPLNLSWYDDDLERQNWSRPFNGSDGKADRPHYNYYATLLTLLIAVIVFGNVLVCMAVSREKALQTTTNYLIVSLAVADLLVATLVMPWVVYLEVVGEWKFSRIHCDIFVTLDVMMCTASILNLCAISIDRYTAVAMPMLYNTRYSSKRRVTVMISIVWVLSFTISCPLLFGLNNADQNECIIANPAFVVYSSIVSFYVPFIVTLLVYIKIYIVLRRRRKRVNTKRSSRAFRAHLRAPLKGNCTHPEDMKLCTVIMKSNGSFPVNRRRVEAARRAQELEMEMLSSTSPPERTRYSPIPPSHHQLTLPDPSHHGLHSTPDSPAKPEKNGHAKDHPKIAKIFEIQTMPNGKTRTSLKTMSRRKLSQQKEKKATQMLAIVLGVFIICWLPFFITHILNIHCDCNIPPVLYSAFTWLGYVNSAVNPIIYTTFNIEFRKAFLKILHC
Sequence of 5-hydroxytryptamine receptor 1D (P28221 whole entry): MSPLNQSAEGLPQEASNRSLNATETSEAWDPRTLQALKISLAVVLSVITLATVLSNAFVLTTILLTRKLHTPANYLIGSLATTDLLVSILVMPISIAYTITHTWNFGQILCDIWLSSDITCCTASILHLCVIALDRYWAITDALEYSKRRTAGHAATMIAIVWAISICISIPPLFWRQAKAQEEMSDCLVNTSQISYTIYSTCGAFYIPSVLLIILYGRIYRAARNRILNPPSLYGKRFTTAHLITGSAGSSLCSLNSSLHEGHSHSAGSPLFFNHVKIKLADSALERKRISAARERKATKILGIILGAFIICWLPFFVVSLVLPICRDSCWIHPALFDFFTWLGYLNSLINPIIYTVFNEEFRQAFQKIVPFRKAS
Sequence of 5-hydroxytryptamine receptor 1B (P28222 whole entry): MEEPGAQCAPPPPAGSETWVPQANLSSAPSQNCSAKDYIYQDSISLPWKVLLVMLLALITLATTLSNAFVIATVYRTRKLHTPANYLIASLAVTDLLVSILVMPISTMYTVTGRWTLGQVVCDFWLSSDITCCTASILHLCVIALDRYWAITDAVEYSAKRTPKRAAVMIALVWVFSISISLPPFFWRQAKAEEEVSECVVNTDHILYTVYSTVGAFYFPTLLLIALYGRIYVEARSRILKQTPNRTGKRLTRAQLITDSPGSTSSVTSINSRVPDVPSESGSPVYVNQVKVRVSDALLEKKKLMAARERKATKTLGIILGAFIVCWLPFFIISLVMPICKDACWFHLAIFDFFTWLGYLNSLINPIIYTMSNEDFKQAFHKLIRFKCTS
T3 sequence (P41595 whole entry): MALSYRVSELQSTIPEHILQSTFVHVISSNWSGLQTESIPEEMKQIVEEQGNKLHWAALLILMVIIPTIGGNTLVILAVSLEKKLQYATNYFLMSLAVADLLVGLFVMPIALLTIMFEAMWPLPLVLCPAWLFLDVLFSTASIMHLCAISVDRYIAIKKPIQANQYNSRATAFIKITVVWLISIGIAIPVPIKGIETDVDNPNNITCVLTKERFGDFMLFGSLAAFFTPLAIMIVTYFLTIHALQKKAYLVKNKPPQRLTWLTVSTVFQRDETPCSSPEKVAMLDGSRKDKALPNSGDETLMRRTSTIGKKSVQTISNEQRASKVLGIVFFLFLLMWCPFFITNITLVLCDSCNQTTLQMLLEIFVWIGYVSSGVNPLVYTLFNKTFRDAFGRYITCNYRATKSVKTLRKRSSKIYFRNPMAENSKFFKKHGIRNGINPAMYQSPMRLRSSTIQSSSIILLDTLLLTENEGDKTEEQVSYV

Row | half-life [1] [min] | Ki [2] [nM] | Ki [3] [nM] | Activity [4] | Activity [5] | Ki (D(2) dopamine receptor) [nM] | Ki [6] [nM] | Ki [7] [nM] | Ki [8] [nM] | Ki [9] [nM] | fraction unbound [10] | solubility [11] [µg/mL] | IC50 [12] [nM] | Ki [13] [nM] | Ki [14] [nM] | half-life [15] [min] | Compound | inhibition (Rattus norvegicus)
1 | > 30 | 1.1 | 3010 | inactive | inactive | > 5000 | > 5000 | > 5000 | > 5000 | 33 | > 0.2 | > 100 | 8.2 | > 5000 | 1340 | > 30 | Cl.O=C(Nc1ccc2[nH]nc(S(=O)(=O)c3cccc4ccccc34)c2c1)C1CCNCC1 | Active
2 | > 30 | 0.7 | > 5000 | inactive | inactive | > 5000 | > 5000 | > 5000 | > 5000 | 675 | > 0.2 | > 100 | 15 | 3970 | > 5000 | > 30 | Cl.O=S(=O)(c1cccc2ccccc12)c1n[nH]c2ccc(NC3CCNCC3)cc12 | Active
3 | > 30 | 1 | 859 | inactive | inactive | > 5000 | 2730 | 1770 | > 5000 | 1760 | > 0.2 | > 100 | 14 | > 5000 | 1500 | > 30 | CC(C)c1ccc(S(=O)(=O)c2n[nH]c3ccc(NC4CCNCC4)cc23)cc1.Cl | 
